The record followed here is ChEMBL document CHEMBL1132179, “Design, synthesis, and biological evaluation of novel non-piperazine analogues of 1-[2-(diphenylmethoxy)ethyl]- and 1-[2-[bis(4-fluorophenyl)methoxy]ethyl]-4-(3-phenylpropyl)piperazines as dopamine transporter inhibitors” (J Med Chem, 1999).

For assay [1], the target named is T1, Sodium-dependent dopamine transporter (Homo sapiens, UniProt Q01959). Put plainly: Ratio between [3H]DA reuptake and DAT binding. Format: functional.
Assay [2] addresses T1, Sodium-dependent dopamine transporter. The assay is described as follows: Inhibition of [125I]RTI-55 binding at Dopamine transporter (DAT) expressed in HEK cells. Format: cell-based, HEK293. Put shortly:
(§1)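 Membranes from transfected HEK 293 cells (lysed in 2 mM HEPES/1 mM EDTA, pelleted at 30000g, resuspended in 0.32 M sucrose), ~15 μg protein per tube. GF/C filtration, counting. Duplicate competition curves; IC50 converted to Ki by Cheng–Prusoff.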

Assay [3] deals with T2, Sodium-dependent noradrenaline transporter (Homo sapiens, UniProt P23975). Put plainly: Inhibition of [125I]RTI-55 binding to norepinephrine transporter (NET) expressed in HEK cells. The class given is cell-based, HEK293.
Assay [4] deals with Monoamine transporters; Norepinephrine & dopamine (Homo sapiens) (UniProt Q01959+P23975). Put plainly: selectivity ratio between noradrenaline and dopamine transporter binding. Format: protein assay.
In assay [5] the target is T2, Sodium-dependent noradrenaline transporter. The assay is described as follows: Inhibition of [3H]- NE uptake in HEK cells expressing norepinephrine transporter. Format: functional, cell-based, HEK293.
In assay [6] the target is T3, Sodium-dependent serotonin transporter (Homo sapiens, UniProt P31645). Put plainly: Inhibition of [125I]RTI-55 binding to serotonin transporter (SERT) expressed in HEK cells. Format: cell-based, HEK293. Put shortly:
as §1
Target sequence in this assay (P31645 whole entry): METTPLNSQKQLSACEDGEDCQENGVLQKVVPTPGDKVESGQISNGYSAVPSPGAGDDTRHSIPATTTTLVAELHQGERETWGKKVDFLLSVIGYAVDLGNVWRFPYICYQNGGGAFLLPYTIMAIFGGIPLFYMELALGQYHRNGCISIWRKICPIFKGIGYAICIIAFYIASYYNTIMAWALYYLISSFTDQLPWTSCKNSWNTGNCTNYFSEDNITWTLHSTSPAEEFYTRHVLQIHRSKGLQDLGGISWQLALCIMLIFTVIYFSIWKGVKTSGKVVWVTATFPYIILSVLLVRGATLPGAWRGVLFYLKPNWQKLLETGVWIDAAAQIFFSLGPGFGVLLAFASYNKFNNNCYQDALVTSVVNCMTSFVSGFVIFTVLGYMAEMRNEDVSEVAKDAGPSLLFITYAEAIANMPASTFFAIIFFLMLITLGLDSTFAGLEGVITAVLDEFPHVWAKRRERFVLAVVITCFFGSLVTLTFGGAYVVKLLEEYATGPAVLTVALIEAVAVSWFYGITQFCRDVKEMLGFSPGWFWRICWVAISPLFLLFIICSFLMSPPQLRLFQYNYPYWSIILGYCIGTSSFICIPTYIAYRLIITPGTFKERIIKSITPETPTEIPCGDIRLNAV

The target of assay [7] is T3, Sodium-dependent serotonin transporter. The assay is described as follows: Ratio between [3H]5-HT reuptake and SERT binding. Format: functional.
Target sequence in this assay (P31645 whole entry, looked up): as the sequence (P31645 whole entry) above
Assay [8] addresses Monoamine transporters; serotonin & dopamine (Homo sapiens) (UniProt P31645+Q01959). Put plainly: Selectivity ratio between serotonin and dopamine transporters. The class given is protein assay.
Assay [9] has as its target T3, Sodium-dependent serotonin transporter. The assay is described as follows: Inhibition of [3H]- 5-HT uptake in HEK cells expressing serotonin transporter. The class given is functional, cell-based, HEK293. The essentials: (§2)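 Confluent transfected HEK 293 cells washed in PBS, scraped and suspended. Suspension preincubated with drug 10 min at 25 °C in Krebs HEPES, then [3H]DA or [3H]5-HT (20 nM final) added for another 10 min. Ended by filtration onto GF/C filters presoaked in 0.05% poly(ethylenimine), counting. Six drug concentrations, triplicate; IC50 reported.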
Target sequence in this assay (P31645 whole entry): as above

In assay [10] the target is T1, Sodium-dependent dopamine transporter. The assay is described as follows: Inhibition of [3H]DA uptake in HEK cells expressing dopamine transporter. Format: functional, cell-based, HEK293. Put shortly: as §2
The target in assay [11] is T2, Sodium-dependent noradrenaline transporter. Put plainly: Compound was tested for its affinity by the inhibition of [125I]RTI-55 binding at norepinephrine transporter (NET) transfected in HEK cells. The class given is cell-based, HEK293. The essentials:
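Membranes from HEK 293 cells transfected with NET (lysed in 2 mM HEPES/1 mM EDTA, pelleted at 30000g, resuspended in 0.32 M sucrose), ~15 μg protein, preincubated with drug 10 min. Then [125I]RTI-55 (40–80 pM final) added in Krebs HEPES, 90 min at room temperature in dark. Filtration, counting. Competition in duplicate; IC50 converted to Ki by Cheng–Prusoff. Final DMSO 0.01%.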

Monoamine transporters; Norepinephrine & dopamine (Homo sapiens), sequence (P23975 whole entry, looked up): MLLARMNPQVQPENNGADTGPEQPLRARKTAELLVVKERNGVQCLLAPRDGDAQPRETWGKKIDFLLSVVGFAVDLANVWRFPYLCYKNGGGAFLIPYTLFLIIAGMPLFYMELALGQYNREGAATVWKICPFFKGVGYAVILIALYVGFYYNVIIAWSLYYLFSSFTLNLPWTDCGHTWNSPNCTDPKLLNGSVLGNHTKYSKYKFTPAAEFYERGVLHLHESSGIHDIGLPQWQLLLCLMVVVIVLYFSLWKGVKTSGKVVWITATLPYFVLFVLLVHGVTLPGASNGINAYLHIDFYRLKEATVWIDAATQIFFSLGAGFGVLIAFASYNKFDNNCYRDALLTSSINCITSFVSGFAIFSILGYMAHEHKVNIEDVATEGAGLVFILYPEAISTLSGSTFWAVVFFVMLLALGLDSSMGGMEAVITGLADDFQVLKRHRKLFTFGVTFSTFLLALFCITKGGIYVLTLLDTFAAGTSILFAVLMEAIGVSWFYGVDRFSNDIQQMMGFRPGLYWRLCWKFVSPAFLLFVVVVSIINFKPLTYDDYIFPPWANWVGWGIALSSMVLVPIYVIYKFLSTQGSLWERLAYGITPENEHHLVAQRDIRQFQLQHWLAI
Monoamine transporters; Norepinephrine & dopamine (Homo sapiens), sequence (Q01959 whole entry, looked up): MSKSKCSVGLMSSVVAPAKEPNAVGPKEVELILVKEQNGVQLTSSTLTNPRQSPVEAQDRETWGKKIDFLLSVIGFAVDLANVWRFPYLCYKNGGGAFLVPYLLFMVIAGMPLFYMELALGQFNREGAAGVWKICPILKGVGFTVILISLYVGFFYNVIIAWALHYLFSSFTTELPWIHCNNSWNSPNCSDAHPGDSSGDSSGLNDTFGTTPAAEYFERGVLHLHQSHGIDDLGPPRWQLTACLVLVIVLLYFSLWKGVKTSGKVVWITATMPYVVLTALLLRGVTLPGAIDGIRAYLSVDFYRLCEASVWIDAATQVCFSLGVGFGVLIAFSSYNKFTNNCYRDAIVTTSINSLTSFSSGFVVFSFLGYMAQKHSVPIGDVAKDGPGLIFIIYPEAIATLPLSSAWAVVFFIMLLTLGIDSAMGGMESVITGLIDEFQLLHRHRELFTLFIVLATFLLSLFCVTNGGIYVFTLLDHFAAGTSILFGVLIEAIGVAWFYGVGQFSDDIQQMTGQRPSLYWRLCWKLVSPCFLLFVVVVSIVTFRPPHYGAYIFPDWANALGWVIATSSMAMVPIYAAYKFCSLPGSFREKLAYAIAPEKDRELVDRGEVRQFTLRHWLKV
T2 sequence (P23975 whole entry): as the sequence (P23975 whole entry, looked up) above
T1 sequence (Q01959 whole entry): as the sequence (Q01959 whole entry, looked up) above
Monoamine transporters; serotonin & dopamine (Homo sapiens), sequence (P31645 whole entry, looked up): as the sequence (P31645 whole entry) above
Monoamine transporters; serotonin & dopamine (Homo sapiens), sequence (Q01959 whole entry, looked up): as the sequence (Q01959 whole entry, looked up) above

What is called Ki is the equilibrium dissociation constant of an inhibitor or competing ligand from its target. A low value points to tighter binding. Usually IC50 stands for the midpoint of a concentration-inhibition curve. On to `O=C(/C=C/c1ccc(Br)cc1)NCCNCCOC(c1ccc(F)cc1)c1ccc(F)cc1`, for which the Ratio came to 2.7 in assay [1] and 7.6 in [7]. In addition, the Ki in [2] was 510 nM; in assay [3], 1760 nM; in assay [6], 590 nM. The Selectivity ratio in assay [4] worked out at 3.5; in assay [8], 1.2. In addition, the 50% inhibitory concentration (IC50) in assay [5] is above 10000 nM; in assay [9], 4500 nM; in [10], 1380 nM.

As to `Fc1ccc(C(OCCNCCCNCCc2ccccc2)c2ccc(F)cc2)cc1`, the values for the Ratio in assay [1] and in assay [7] were 2.4 and 2, respectively. Also, the inhibition constant (Ki) in assay [2] is 28 nM; in [3] it was 82 nM; in assay [6], 125 nM. For the same compound, the results for the Selectivity ratio in assay [4] and in assay [8] were 2.9 and 4.5, respectively. Further, the IC50 in assay [5] is 116 nM; in [9], 249 nM; in assay [10], 68 nM.

For `CN(CCCc1ccccc1)CCCN(C)CCOC(c1ccccc1)c1ccccc1`, the Ratio in assay [1] amounted to 1.9; in assay [7], 3.9. The results for the inhibitory constant (Ki) in [2], in assay [3] and in assay [6] were 122 nM, 30 nM and 438 nM, respectively. Also, the Selectivity ratio in [4] turned out to be 0.2; in [8], 3.6. Moreover, the results for the 50% inhibitory concentration (IC50) in [5], in [9] and in [10] were 143 nM, 1700 nM and 237 nM, respectively.

For the compound `CN(CCCN(C)CCc1ccccc1)CCOC(c1ccccc1)c1ccccc1`, the Ratio in assay [1] and in assay [7] was 1.1 throughout. For the same compound, the Ki turned out to be 322 nM in [2], 194 nM in assay [3] and 1530 nM in assay [6]. In addition, the Selectivity ratio in assay [4] stood at 0.6; in assay [8] it was 4.7. Moreover, the IC50 came out at 210 nM in assay [5], 1700 nM in assay [9] and 349 nM in assay [10].

`O=C1CN(CCc2ccccc2)CCN1CCOC(c1ccc(F)cc1)c1ccc(F)cc1`: the Ratio in assay [1] is above 1.7; in assay [7], above 34.5. Moreover, the inhibition constant (Ki) in assay [2] is 1430 nM; in [3], 7050 nM; in assay [6], 114 nM. The Selectivity ratio is 4.9 in assay [4] and 0.1 in [8]. In addition, the concentration for half-maximal inhibition (IC50) in assay [5] was above 10000 nM; in assay [9], 3940 nM; in assay [10], above 10000 nM.

Consider `O=C(Cc1ccccc1)NCCNCCOC(c1ccc(F)cc1)c1ccc(F)cc1`, for which the Ratio in assay [1] was 1.5; in assay [7] it was 2.3. Besides, the inhibition constant (Ki) in assay [2] came out at 54 nM; in assay [3], 604 nM; in [6] it was 556 nM. In addition, the results for the Selectivity ratio in [4] and in assay [8] were 11.2 and 10.3, respectively. For the same compound, the IC50 in assay [5] turned out to be 399 nM; in assay [9] it was 1300 nM; in [10], 80 nM.

On to `CN(CCOC(c1ccccc1)c1ccccc1)CCN(C)CCc1ccc(F)cc1`, for which the values for the Ratio in assay [1] and in [7] were 4 and 1.9, respectively. For the same compound, the Ki in assay [2] stood at 30 nM; in assay [3] it was 370 nM; in assay [6] it was 550 nM. The results for the Selectivity ratio in [4] and in [8] were 12.3 and 18.3, respectively. Also, the concentration for half-maximal inhibition (IC50) amounted to 279 nM in assay [5], 1050 nM in [9] and 119 nM in assay [10].

Take `O=C(CCc1ccccc1)NCCNCCOC(c1ccc(F)cc1)c1ccc(F)cc1`: the Ratio in [1] is 1.8; in assay [7], 2.2. For the same compound, the Ki in assay [2] worked out at 51 nM; in assay [3] it was 545 nM; in assay [6] it was 523 nM. For the same compound, the Selectivity ratio in assay [4] was 10.7; in [8] it was 10.3. Further, the IC50 worked out at 205 nM in assay [5], 1140 nM in [9] and 90 nM in [10].

On to `O=C(Cc1ccc(F)cc1)NCCNCCOC(c1ccc(F)cc1)c1ccc(F)cc1`, for which the Ratio in assay [1] is 0.9; in [7], 5.7. Also, the figures for the Ki in assay [2], in [3] and in assay [6] were 54 nM, 844 nM and 351 nM, respectively. Further, the Selectivity ratio was found to be 15.6 in assay [4] and 6.5 in assay [8]. In addition, the IC50 in [5] is 299 nM; in assay [9], 1990 nM; in [10], 47 nM.

Turning to `CN(CCOC(c1ccc(F)cc1)c1ccc(F)cc1)CCN(C)CCOC(c1ccc(F)cc1)c1ccc(F)cc1`, the results for the Ratio in assay [1] and in [7] were 32.4 and above 13, respectively. The figures for the Ki in [2], in assay [3] and in assay [6] were 26 nM, 261 nM and 770 nM, respectively. Also, the Selectivity ratio amounted to 10.2 in [4] and 30.1 in assay [8]. Moreover, the half-inhibitory concentration (IC50) was 2600 nM in [5], above 10000 nM in assay [9] and 830 nM in assay [10].

With `O=C1CN(CCOC(c2ccccc2)c2ccccc2)CCN1CCCc1ccccc1`, the Ratio was above 1.2 in [1] and above 1.7 in assay [7]. Moreover, the inhibitory constant (Ki) in assay [2] was found to be 8200 nM; in assay [11], 5850 nM; in assay [6] it was 5900 nM. For the same compound, the values for the Selectivity ratio in assay [4] and in assay [8] were 1 and 0.7, respectively. Also, the IC50 in assay [5], in assay [9] and in [10] was above 10 nM each time.

Regarding `O=C(Cc1ccccc1)NCCCNCCOC(c1ccc(F)cc1)c1ccc(F)cc1`, the Ratio in assay [1] was 1.2; in assay [7], 1.1. Also, the Ki in assay [2] was found to be 61 nM; in assay [3], 477 nM; in assay [6] it was 1150 nM. Also, the Selectivity ratio in assay [4] came out at 7.8; in assay [8], 18.8. Also, the IC50 is 192 nM in [5], 1230 nM in assay [9] and 73 nM in assay [10].
